ChEMBL document CHEMBL2413060, “Synthesis, biological evaluation and molecular docking studies of some pyrimidine derivatives” (2013)
Converted amounts (≈) assume the structure as drawn.

Tests used:
Assay type in all cases: functional
UACC-257 = test: Cytotoxicity against human UACC257 cells assessed as growth inhibition at 10 uM; settings: read-out: GI
Procedure, shortened: (§1)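 Single-dose screen in a sixty-cell human tumour line panel; percent growth of treated cells relative to untreated was read and reported as percentage growth inhibition, shown as a mean graph. Compounds meeting the threshold inhibition criteria went on to five-dose testing.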

Staphylococcus aureus [1] = test: Antibacterial activity against Staphylococcus aureus ATCC 6538P assessed as diameter of inhibition zone at 1 mg/ml after 24 hrs by cup diffusion method (reference value: 15 mm); settings: read-out: DIZ
Shigella flexneri [2] = test: Antibacterial activity against Shigella flexneri ATCC 15391 assessed as diameter of inhibition zone at 1 mg/ml after 24 hrs by cup diffusion method (reference value: 17 mm); settings: ATCC 15391, 24 h, read-out: DIZ
Pseudomonas aeruginosa [3] = test: Antibacterial activity against Pseudomonas aeruginosa ATCC 9027 assessed as diameter of inhibition zone at 1 mg/ml after 24 hrs by cup diffusion method (reference value: 16 mm); settings: ATCC 9027, 24 h, read-out: DIZ
OVCAR-8 = test: Cytotoxicity against human OVCAR8 cells assessed as growth inhibition at 10 uM; settings: read-out: GI
Procedure, shortened: (§2)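 Single-dose screen on human tumour cell lines. Growth of treated cells is expressed as percent of untreated growth, plotted as a mean graph, and reported as percent growth inhibition.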

Candida albicans [4] = test: Antifungal activity against Candida albicans ATCC 2091 assessed as diameter of inhibition zone at 1 mg/ml after 48 hrs by cup diffusion method (reference value: 22 mm); settings: ATCC 2091, 48 h, read-out: DIZ
HCC 2998 = test: Cytotoxicity against human HCC2998 cells assessed as growth inhibition at 10 uM; settings: read-out: GI
Staphylococcus aureus [5] = test: Antibacterial activity against Staphylococcus aureus ATCC 6538P after 24 hrs by two-fold serial dilution method
Procedure, shortened: (§3)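 Two-fold serial broth dilution in sterile nutrient broth at 500, 250, 125, 62.5, 31.25, 15.63, 7.82 and 3.91 µg/ml, with dimethylformamide ≤2.5%. Organisms were pre-grown 24 h in broth, and 0.1 ml inoculum was added per 5 ml tube. Tubes were incubated at 37°C, 24 h for bacteria and 48 h for fungi. MIC was taken as the lowest concentration giving no turbidity.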

Shigella flexneri [6] = test: Antibacterial activity against Shigella flexneri ATCC 15391 after 24 hrs by two-fold serial dilution method; settings: ATCC 15391, 24 h; procedure, shortened: as §3
Shigella flexneri [7] = test: Antibacterial activity against Shigella flexneri ATCC 15391 after 24 hrs by two-fold serial dilution method relative to ofloxacin
Pseudomonas aeruginosa [8] = test: Antibacterial activity against Pseudomonas aeruginosa ATCC 9027 after 24 hrs by two-fold serial dilution method relative to ofloxacin
HOP-62 = test: Cytotoxicity against human HOP62 cells assessed as growth inhibition at 10 uM; settings: read-out: GI
Pseudomonas aeruginosa [9] = test: Antibacterial activity against Pseudomonas aeruginosa ATCC 9027 after 24 hrs by two-fold serial dilution method; settings: ATCC 9027, 24 h; procedure, shortened: as §3
HOP-92 = test: Cytotoxicity against human HOP92 cells assessed as growth inhibition at 10 uM; settings: read-out: GI
M14 = test: Cytotoxicity against human M14 cells assessed as growth inhibition at 10 uM; settings: read-out: GI
Candida albicans [10] = test: Antifungal activity against Candida albicans ATCC 2091 after 48 hrs by two-fold serial dilution method relative to clotrimazole
Candida albicans [11] = test: Antifungal activity against Candida albicans ATCC 2091 after 48 hrs by two-fold serial dilution method; settings: ATCC 2091, 48 h; procedure, shortened: as §3
SK-MEL-2 = test: Cytotoxicity against human SK-MEL-2 cells assessed as growth inhibition at 10 uM; settings: read-out: GI; procedure, shortened: as §2
UO-31 = test: Cytotoxicity against human UO31 cells assessed as growth inhibition at 10 uM; settings: read-out: GI; procedure, shortened: as §1

| MIC (Staphylococcus aureus [5]) [mg/L] | MIC (Shigella flexneri [6]) [mg/L] | MIC (Pseudomonas aeruginosa [9]) [mg/L] | MIC (Candida albicans [11]) [mg/L] | Compound | inhibition of growth at 10 µM (UACC-257) [%] | zone of inhibition at 1000 µg/mL (Staphylococcus aureus [1]) [mm] | zone of inhibition at 1000 µg/mL (Shigella flexneri [2]) [mm] | zone of inhibition at 1000 µg/mL (Pseudomonas aeruginosa [3]) [mm] | inhibition of growth at 10 µM (OVCAR-8) [%] | zone of inhibition at 1000 µg/mL (Candida albicans [4]) [mm] | inhibition of growth at 10 µM (HCC 2998) [%] | Activity (Shigella flexneri [7]) [%] | Activity (Pseudomonas aeruginosa [8]) [%] | inhibition of growth at 10 µM (HOP-62) [%] | inhibition of growth at 10 µM (HOP-92) [%] | inhibition of growth at 10 µM (M14) [%] | Activity (Candida albicans [10]) [%] | inhibition of growth at 10 µM (SK-MEL-2) [%] | inhibition of growth at 10 µM (UO-31) [%] |
| --- | --- | --- | --- | --- | --- | --- | --- | --- | --- | --- | --- | --- | --- | --- | --- | --- | --- | --- | --- |
| 125 (≈ 437 µM) |  |  |  | N#Cc1c(N2CCCCC2)nc(=S)[nH]c1-c1ccco1 |  | 18 | 17 | 16 |  | 22 |  |  |  |  |  |  |  |  |  |
|  |  | 62.5 (≈ 263 µM) |  | N#Cc1c(Cl)nc(=S)[nH]c1-c1ccco1 |  | 15 | 17 | 18 |  | 22 |  |  |  | 49.6 |  |  |  |  |  |
|  |  | 125 (≈ 324 µM) |  | Cn1c(N2CCN(Cc3ccccc3)CC2)nc(-c2ccccc2)c(C#N)c1=O |  | 17 | 17 | 18 | 54.6 | 22 |  |  |  |  |  |  |  |  | 49.1 |

More lines, now with the values behind:

| Compound | MIC (Staphylococcus aureus [5]) [mg/L] | MIC (Shigella flexneri [6]) [mg/L] | MIC (Pseudomonas aeruginosa [9]) [mg/L] | MIC (Candida albicans [11]) [mg/L] | inhibition of growth at 10 µM (UACC-257) [%] | zone of inhibition at 1000 µg/mL (Staphylococcus aureus [1]) [mm] | zone of inhibition at 1000 µg/mL (Shigella flexneri [2]) [mm] | zone of inhibition at 1000 µg/mL (Pseudomonas aeruginosa [3]) [mm] | inhibition of growth at 10 µM (OVCAR-8) [%] | zone of inhibition at 1000 µg/mL (Candida albicans [4]) [mm] | inhibition of growth at 10 µM (HCC 2998) [%] | Activity (Shigella flexneri [7]) [%] | Activity (Pseudomonas aeruginosa [8]) [%] | inhibition of growth at 10 µM (HOP-62) [%] | inhibition of growth at 10 µM (HOP-92) [%] | inhibition of growth at 10 µM (M14) [%] | Activity (Candida albicans [10]) [%] | inhibition of growth at 10 µM (SK-MEL-2) [%] | inhibition of growth at 10 µM (UO-31) [%] |
| --- | --- | --- | --- | --- | --- | --- | --- | --- | --- | --- | --- | --- | --- | --- | --- | --- | --- | --- | --- |
| Cn1c(N2CCOCC2)nc(-c2ccco2)c(C#N)c1=O |  |  |  |  | 69.8 | 15 | 17 | 17 | 47.1 | 22 |  |  |  |  |  |  |  |  |  |
| N#Cc1c(N2CCN(Cc3ccccc3)CC2)nc(=S)[nH]c1-c1ccc([N+](=O)[O-])cc1 |  |  |  |  |  | 15 | 17 | 16 |  | 22 | 71.8 |  |  |  |  |  |  |  |  |
| N#Cc1c(N2CCCCC2)nc(=S)[nH]c1-c1ccc([N+](=O)[O-])cc1 |  | 125 (≈ 366 µM) |  |  |  | 15 | 23 | 17 |  | 22 |  | 60 | 60 |  |  |  |  |  |  |
| N#Cc1c(Cl)nc(=S)[nH]c1-c1ccccc1 |  | 125 (≈ 505 µM) | 125 (≈ 505 µM) |  |  | 15 | 22 | 18 |  | 22 |  |  |  | 47.4 | 48.5 |  |  |  |  |
| N#Cc1c(-c2ccccc2)nc(SCC(=O)Nc2ccc(Cl)cc2)[nH]c1=O | 3.91 (≈ 9.85 µM) |  | 125 (≈ 315 µM) | 125 (≈ 315 µM) |  | 20 | 17 | 22 |  | 30 | 84.4 |  |  |  |  | 45 | 75 |  |  |
| N#Cc1c(-c2ccco2)nc(SCC2CO2)[nH]c1=O (stereo not given) | 125 (≈ 454 µM) | 125 (≈ 454 µM) | 125 (≈ 454 µM) | 125 (≈ 454 µM) |  | 18 | 24 | 18 |  | 25 |  | 60 | 50 |  |  |  | 62 |  |  |
| Cn1c(N2CCCCC2)nc(-c2ccco2)c(C#N)c1=O |  |  |  |  |  | 15 | 19 | 16 |  | 22 |  |  |  |  |  |  |  | 70.7 |  |
